Results: ChEMBL document CHEMBL4393666, “Synthesis and Anti-HCV Activities of 4'-Fluoro-2'-Substituted Uridine Triphosphates and Nucleotide Prodrugs: Discovery of 4'-Fluoro-2'- C-methyluridine 5'-Phosphoramidate Prodrug (AL-335) for the Treatment of Hepatitis C Infection” (J Med Chem, 2019)

Experiments:
Hepatitis C virus [1] = test: Antiviral activity against HCV con1 subgenomic replicon infected in human HuH7 cells assessed as reduction in viral RNA replication by qRT-PCR analysis; assay type: functional, organism-based, Hepacivirus hominis; conditions: isolate Con1, Huh-7
Method in brief: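 Con1 subgenomic replicon Huh-7 cells (neomycin selection, kept in DMEM/10% FBS with 0.25 mg/ml G418) treated with compounds in DMEM, 2% FBS, 0.5% DMSO, no G418, at 37°C. Total RNA extracted; HCV RNA copy number by multiplex Taqman QRT-PCR. EC50/EC90 by 4-parameter curve fit; EC50 is the mean of ≥2 independent runs.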

[2] = Cytotoxicity against human HuH7 cells infected with HCV con1 subgenomic replicon assessed as reduction in cell viability measured after 3 days by CellTiter-blue cell viability assay; assay type: cell-based, Huh-7
Method in brief: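 Con1 replicon Huh-7 cells treated as for the replicon assay (DMEM, 2% FBS, 0.5% DMSO, no G418, 37°C) for 3 days. Viability by CellTiter-Blue; CC50 by curve fitting.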

[3] = Cytotoxicity against human HuH7 cells treated for 8 days measured post-last dose by Celltiter-glo luminescent assay; assay type: cell-based, Huh-7
Method in brief: (§1)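 Cells at 1×10^5/well on collagen I, first kept 8 days in recommended medium without drug. Then compound exposure for 8 days, refed every other day. Viability by CellTiter-Glo luminescence; CC50 by curve fitting.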

[4] = Cytotoxicity against human HepG2 cells treated for 8 days measured post-last dose by Celltiter-glo luminescent assay; assay type: cell-based; method in brief: as §1
[5] = Cytotoxicity against human A549 cells treated for 8 days measured post-last dose by Celltiter-glo luminescent assay; assay type: cell-based; method in brief: as §1
[6] = Cytotoxicity against human HeLa cells treated for 8 days measured post-last dose by Celltiter-glo luminescent assay; assay type: cell-based; method in brief: as §1
[7] = Cytotoxicity against human U937 cells treated for 8 days measured post-last dose by Celltiter-glo luminescent assay; assay type: cell-based, U-937; method in brief: as §1
[8] = Cytotoxicity against human MT4 cells treated for 8 days measured post-last dose by Celltiter-glo luminescent assay; assay type: cell-based; method in brief: as §1
Hepatitis C virus [9] = test: Antiviral activity against HCV genotype 1a H77 expressing NS5B measured after 3 days by bright-glo luciferase reporter gene assay; assay type: functional, organism-based, Hepacivirus hominis; conditions: subtype 1a H77, 72 h
Method in brief: (§2)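 Chimeric replicons carrying the NS5B of each genotype (1a H77, 1b Con1, 2b ADQ73660, 3a NZL1, 4a ABD75829). Firefly luciferase is driven by the poliovirus IRES and the HCV nonstructural genes by the EMCV IRES. Transiently transfected into Lunet cells, 10,000 cells/well. 3-fold serial dilutions, 0.5% DMSO final, 3 days. Read-out: firefly luciferase (Bright-Glo).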

Hepatitis C virus [10] = test: Antiviral activity against HCV genotype 1b con1 subgenomic replicon expressing NS5B measured after 3 days by bright-glo luciferase reporter gene assay; assay type: functional, organism-based, Hepacivirus hominis; conditions: subtype 1b con1, 72 h; method in brief: as §2
Hepatitis C virus [11] = test: Antiviral activity against HCV genotype 2b subgenomic replicon expressing NS5B measured after 3 days by bright-glo luciferase reporter gene assay; assay type: functional, organism-based, Hepacivirus hominis; conditions: subtype 2b, 72 h; method in brief: as §2
Hepatitis C virus [12] = test: Antiviral activity against HCV genotype 3a NZL1 subgenomic replicon expressing NS5B measured after 3 days by bright-glo luciferase reporter gene assay; assay type: functional, organism-based, Hepacivirus hominis; conditions: subtype 3a NZL1, 72 h; method in brief: as §2
Hepatitis C virus [13] = test: Antiviral activity against HCV genotype 4a subgenomic replicon expressing NS5B measured after 3 days by bright-glo luciferase reporter gene assay; assay type: functional, organism-based, Hepacivirus hominis; conditions: subtype 4a, 72 h; method in brief: as §2
[14] = Drug metabolism in human hepatocytes assessed as 2a-TP formation per million cells at 50 uM after 24 hrs by LC-MS/MS analysis; assay type: ADME, cell-based, Hepatocyte
Method in brief: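 Primary human hepatocytes, 1.5-2 million cells/well, in Williams E medium, acclimated >18 h. Incubated with compound at 50 μM extracellular for 24 h at 37°C, 5% CO2. Washed with cold saline, methanol/water lysis, NTP measured by LC-MS/MS per million cells.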

[15] = Drug metabolism in human HuH7 cells assessed as 2a-TP formation per million cells at 50 uM after 24 hrs by LC-MS/MS analysis; assay type: ADME, cell-based; conditions: huh-7, 24 h
Method in brief: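 Huh-7 cells in 6-well plates, DMEM with 10% FBS and G418, incubated with compound at 50 μM extracellular for 24 h at 37°C, 5% CO2. Washed with cold 0.9% NaCl, lysed in 70% methanol. Intracellular NTP by LC-MS/MS against cell-matrix calibrants, internal standard N6-benzoyladenine; expressed per million cells.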

[16] = Drug metabolism in Beagle dog liver assessed as 2a-TP level at 9.87 mg/kg, po administered as single dose measured at 4 hrs by LC-MS/MS analysis; assay type: ADME, organism-based, Canis lupus familiaris; conditions: in vivo
Method in brief: (§3)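 Male non-naïve beagle dogs fasted overnight, single oral dose of 9.87 mg/kg (5 mg/kg parent nucleoside equivalent) as a solution in 40% PEG400/water. Liver extracts analysed for NTP by LC-MS/MS against liver-homogenate calibrants. N=2 at 4 h, N=3 at 12 and 24 h.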

[17] = Drug metabolism in Beagle dog liver assessed as 2a-TP level at 9.87 mg/kg, po administered as single dose measured at 12 hrs by LC-MS/MS analysis; assay type: ADME, organism-based, Canis lupus familiaris; conditions: in vivo; method in brief: as §3
[18] = Drug metabolism in Beagle dog liver assessed as 2a-TP level at 9.87 mg/kg, po administered as single dose measured at 24 hrs by LC-MS/MS analysis; assay type: ADME, organism-based, Canis lupus familiaris; conditions: in vivo; method in brief: as §3
Hepatitis C virus [19] = test: Antiviral activity against HCV genotype 1 infected in human assessed as reduction in viral infection at 800 mg, qd measured after 6 weeks in presence of odalasvir/simeprevir relative to control; assay type: functional, Hepacivirus hominis; design: scale not given: the % may be the effect or the level left
[20] = Drug metabolism in human primary hepatocytes assessed as 2a-TP formation after 24 hrs by LC-MS/MS analysis
[21] = Drug metabolism in human primary hepatocytes assessed as 2a-TP formation at 10 uM after 6 to 24 hrs by LC-MS/MS analysis

Structure (SMILES): CC(C)OC(=O)[C@H](C)N[P@](=O)(OC[C@@]1(F)O[C@@H](n2ccc(=O)[nH]c2=O)[C@](C)(O)[C@@H]1O)Oc1ccccc1 [ADAFOSBUVIR]
- EC50 (Hepatitis C virus [1]): 70 nM
- CC50 at 72 h [2]: > 99000 nM
- CC50 at 192 h [3]: 96100 nM
- CC50 at 192 h [4]: > 100000 nM
- CC50 at 192 h [5]: > 100000 nM
- CC50 at 192 h [6]: > 100000 nM
- CC50 at 192 h [7]: > 100000 nM
- CC50 at 192 h [8]: > 100000 nM
- EC50 (Hepatitis C virus [9]): 60 nM
- EC50 (Hepatitis C virus [10]): 40 nM
- EC50 (Hepatitis C virus [11]): 40 nM
- EC50 (Hepatitis C virus [12]): 60 nM
- EC50 (Hepatitis C virus [13]): 60 nM
- Drug metabolism [14]: 3540 pmol
- Drug metabolism [15]: 5695 pmol
- Drug metabolism [16]: 23.19 µM
- Drug metabolism [17]: 35.222 µM
- Drug metabolism [18]: 29.991 µM
- Activity (Hepatitis C virus [19]): 100%
- Drug metabolism [20]: Dose-dependent effect
- Drug metabolism [21]: Metabolite_Detected
